Assay outcomes as filed in PubChem BioAssay.
Rows were chosen to be rich in hits. Some 2.4% of all compounds tested hit in one or more screens of this group.
NPY-Y2 PAM-ag: potentiates or activates human NPY-Y2 receptor; cells expressing NPY-Y2, potentiator/agonist read-out; activation, % at 3.6 µM; 0.45% of 220,000 active; AID 1359; in the data active = activation above about 27%;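 also: cells stimulated with NPY near EC25 plus isoproterenol at EC100; 0% = vehicle plus submaximal agonist and 100% = vehicle plus saturating agonist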
Target sequence (P49146 whole entry, looked up): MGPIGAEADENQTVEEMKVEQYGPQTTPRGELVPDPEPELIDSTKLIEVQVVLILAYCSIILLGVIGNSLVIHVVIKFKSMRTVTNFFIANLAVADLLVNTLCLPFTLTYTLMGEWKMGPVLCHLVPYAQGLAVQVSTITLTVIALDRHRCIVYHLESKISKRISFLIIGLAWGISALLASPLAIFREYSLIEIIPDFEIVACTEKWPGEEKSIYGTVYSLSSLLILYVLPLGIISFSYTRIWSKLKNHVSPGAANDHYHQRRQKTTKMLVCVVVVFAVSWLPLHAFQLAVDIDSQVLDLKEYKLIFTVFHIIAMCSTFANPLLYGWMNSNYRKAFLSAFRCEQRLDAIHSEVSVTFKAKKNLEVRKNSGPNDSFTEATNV
S1P4 agonist: agonists of human S1P4 receptor. AID 1509. O95977. activation, % at 4.98 µM. S1P4-expressing cell line, agonist reporter assay. 0.35% of 220,000 active; in the data active = activation above about 11%;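 also: 0% = DMSO vehicle and 100% = reference agonist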
S1P4 antagonist: antagonists of human S1P4 receptor; O95977; S1P4-expressing cells, antagonist mode, reporter read-out; inhibition, % at 4.98 µM; 0.26% of 220,000 active; AID 1510; in the data active = inhibition above about 29%;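 also: 0% = wells stimulated with agonist and 100% = vehicle wells without agonist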
NPY-Y1 antag: blocks the human neuropeptide Y Y1 receptor | 1% of 200,000 active | HEK293-CNG Y1 cells, membrane potential fluorescence; NPY at EC95, then isoproterenol | inhibition, % at 3.6 µM | P25929;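 active = inhibition above the campaign mean inhibition of all tested compounds plus 3 SD, cut at about 20% in these data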;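 also: 0% = DMSO wells given NPY plus isoproterenol and 100% = isoproterenol alone without NPY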
Target sequence (P25929 whole entry, looked up): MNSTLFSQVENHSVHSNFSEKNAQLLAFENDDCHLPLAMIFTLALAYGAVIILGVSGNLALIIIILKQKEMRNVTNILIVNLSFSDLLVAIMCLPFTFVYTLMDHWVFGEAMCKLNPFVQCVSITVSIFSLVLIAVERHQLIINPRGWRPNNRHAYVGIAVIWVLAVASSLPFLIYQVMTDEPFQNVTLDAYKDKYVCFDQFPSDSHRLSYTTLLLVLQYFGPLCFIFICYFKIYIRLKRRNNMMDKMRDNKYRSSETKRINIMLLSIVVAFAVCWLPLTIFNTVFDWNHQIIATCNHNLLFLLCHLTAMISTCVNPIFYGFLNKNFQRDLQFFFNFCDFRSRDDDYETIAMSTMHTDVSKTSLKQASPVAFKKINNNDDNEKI
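Material: HEK293 Y1/CNG channel cell line | Also added: NPY (25 nM), isoproterenol (1 µM), Ro 20-1724 (25 µM) | Compound: One concentration, 3.6 µM, in 0.4% DMSO | Schedule: 3 h dye uptake, 1 h room-temperature compound, 45 min post-isoproterenol | Signal: Membrane-potential fluorescent dye readout | Read-out: % inhibition of NPY effect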
NPY-Y2 antag: antagonists of human neuropeptide Y receptor Y2 | P49146 | NPY-Y2 expressing cells, antagonist mode | AID 793 | inhibition, % at 2.7 µM | 0.99% of 140,000 active;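 also: 0% = vehicle with agonist challenge and 100% = reference antagonist with challenge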
NPY1 pot ag: potentiators or agonists of human neuropeptide Y receptor Y1 | P25929 | 0.37% of 220,000 active | activation, % at 3.6 µM | NPY-Y1 expressing cells, potentiator/agonist activation; in the data active = activation above about 33%, passing the limit was not always enough;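 also: cells stimulated with NPY at EC10 then isoproterenol at EC100; 0% = low agonist plus stimulus and 100% = saturating agonist plus stimulus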
NPY-Y1 ant conf: confirmation of human neuropeptide Y receptor Y1 antagonists; shares compounds with NPY-Y1 antag; HEK293-CNG NPY-Y1, membrane potential fluorescence, cAMP; NPY challenge against isoproterenol-raised cAMP; inhibition, % at 3.6 µM; 21% of 1,200 active; in the data active = inhibition above about 20%;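 also: 0% = vehicle with agonist plus stimulus and 100% = stimulus alone without agonist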
NPY2 antag ctr: human NPY-Y2 antagonism in NPY-Y1 counter-screen; shares compounds with NPY-Y1 antag; HEK293 NPY-Y2 CNG membrane potential fluorescence; cells given NPY, then isoproterenol; AID 1255; 28% of 1,200 active; inhibition, % at 3.6 µM;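 also: 0% = DMSO with agonist challenge and 100% = reference antagonist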
NPY-Y1 pot conf: human NPY-Y1 potentiation or agonism, confirmation | shares compounds with NPY1 pot ag | cell-based NPY-Y1 potentiator/agonist assay | activation, % at 3.6 µM | 20% of 280 active; in the data active = activation above about 45%;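 also: cells challenged with NPY at its EC10 plus isoproterenol stimulus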
NPY-Y2 counter: potentiates or activates NPY-Y2, counter-screen for NPY-Y1 hits; shares compounds with NPY1 pot ag; HEK293-CNG cells, membrane-potential fluorescence (FLIPR), 1536-well; activation, % at 3.6 µM; 20% of 280 active; AID 1649; in the data active = activation above about 33%
NPY-Y1 ag: human NPY-Y1 agonism as potentiator counter-screen | AID 1697 | 50% of 280 active | activation, % at 3.6 µM | shares compounds with NPY1 pot ag | HEK293 Y1-CNGC, membrane potential fluorescence, agonist mode;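 active = percent activation above the mean of DMSO-only control wells plus 3 SD of those wells, cut at about 18% in these data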;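 also: cells challenged with isoproterenol plus Ro 20-1724 with no NPY in test wells; Y1 agonism lowers isoproterenol-driven cAMP and reduces probe fluorescence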
NPY-Y2 ag: activates human NPY-Y2, counter-screen for NPY-Y1 hits; shares compounds with NPY1 pot ag; HEK293 Y2-CNGC, membrane potential fluorescence, agonist mode; activation, % at 3.6 µM; 67% of 280 active;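 active = activation above the solvent-only control wells' mean plus 3 SD, cut at about 11% in these data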;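 also: 0% = DMSO with isoproterenol and 100% = 40 nM NPY maximal response; agonism lowers cAMP so well fluorescence drops in active wells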
CNGC inh 2: blocks cyclic nucleotide gated channel in NPY-Y1 counter-screen. inhibition, % at 3.6 µM. HEK293-CNG parental, isoproterenol cAMP, membrane potential fluorescence. shares compounds with NPY1 pot ag. 42% of 280 active;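 active = inhibition above the mean of stimulated solvent-only control wells plus 3 SD, cut at about 22% in these data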;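 also: 0% = isoproterenol-stimulated DMSO wells and 100% = unstimulated DMSO wells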
S1P4 antag conf: human S1P4 antagonism, confirmation | S1P4-expressing cell line, antagonist mode, reporter read-out | 71% of 520 active | shares compounds with S1P4 antagonist | inhibition, % at 4.98 µM; in the data active = inhibition above about 30%
S1P1 antag: blocks human S1P1, counter-screen for S1P4 antagonists | shares compounds with S1P4 antagonist | cell-based S1P1 antagonist counterscreen, inhibition | inhibition, % at 4.98 µM | 37% of 520 active | AID 1564; in the data active = inhibition above about 40%;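 also: receptor stimulated with S1P near its EC80; 0% = agonist stimulated wells and 100% = vehicle only wells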
Active calls of the source: *; · = not tested or not shown. Rule as the data show it, unless noted: active = inhibition above about 17%; inactive = the rest.

SMILES	NPY-Y2 PAM-ag	S1P4 agonist	S1P4 antagonist	NPY-Y1 antag	NPY-Y2 antag	NPY1 pot ag	NPY-Y1 pot conf	NPY-Y2 counter	NPY-Y1 ag	NPY-Y2 ag	CNGC inh 2	others
OC(COc1cccc2ccccc12)CN1CCN(c2ccccc2)CC1 (configuration not stated)	-9.7	2.8	-0.2	·	·	53.9*	2.5	5.5	29.4*	16.6*	-22.5
Cc1oc2ccc(O)c(CN(C)C)c2c1C(=O)c1ccccc1	14.4	1.5	-9.8	2.4	·	47.4*	14.0	20.6	16.1	10.9*	-10.4
CC(C(=O)NC1CCCC1)N(C(=O)c1ccc(-c2ccccc2)[nH]1)c1ccccc1F (configuration not stated)	-13.4	-0.3	-2.1	0.9	4.9	29.1	·	·	·	·	·
O=C(NCCCNCc1ccccc1)c1ccccn1	-4.3	2.3	-24.4	0.2	2.3	-13.0	·	·	·	·	·
Cc1onc(-c2c(Cl)cccc2Cl)c1C(=O)n1nnc2ccccc21	-13.5	0.6	-18.0	6.1	1.9	45.3*	5.3	-3.2	-3.5	-5.1	2.8
Cc1ccc(OCCn2cc(/C=N/NC(=O)c3ccncc3)c3ccccc32)cc1	1.9	0.1	-12.6	-1.5	1.9	-9.0	·	·	·	·	·
CC1CCN(CCCCOc2ccccc2-c2ccccc2)CC1	-13.8	0.6	6.1	9.8	15.2	-31.9	·	·	·	·	·
CC1(C)Cc2c(cnn2-c2ccccc2)-c2c1c1ccccc1n2CC(O)CBr (configuration not stated)	13.2	1.0	-9.9	-14.1	-2.7	49.9*	25.4	13.2	11.9	11.9*	13.7
Cc1ccccc1CCNC(=O)C1CCN(S(=O)(=O)c2ccc(-n3cnnn3)cc2)CC1	0.1	0.5	-6.5	-0.9	0.4	13.4	·	·	·	·	·
CCCOc1ccc(-c2nc(C#N)c(N3CCN(C)CC3)o2)cc1	-14.1	-0.6	7.1	15.7	1.8	-50.4	·	·	·	·	·
Cc1c(Cl)ccc2c1NC(=O)[C@]21[C@@H]2C(=O)N(Cc3ccccc3)C(=O)[C@@H]2[C@@H]2CCCN21	7.5	0.8	10.1	-2.1	-3.5	31.8*	22.5	14.3	15.2	10.7*	16.4
Cc1cc(NC(=O)/C=C/c2ccccc2)c(C(C)C)cc1O	-18.5	0.9	93.7*	28.0*	·	-17.4	·	·	·	·	·	NPY-Y1 ant conf=25.3*;NPY2 antag ctr=23.9*;S1P4 antag conf=108.9*;S1P1 antag=13.3
CCOC(=O)C1CCN(c2ncnc3c2cnn3-c2ccccc2)CC1	5.4	-1.2	-28.1	0.9	5.2	-25.1	·	·	·	·	·
CC(C)NC(=O)c1onc(CSc2ccc(Cl)cc2)c1C(=O)O	-16.9	3.4	-1.4	13.1	9.1	-26.0	·	·	·	·	·
Cc1cc(C)c(C(=O)CSc2nnc(N)s2)c(C)c1	-1.0	1.1	-11.3	0.9	·	-5.4	·	·	·	·	·
CC(C)CCN1CCN(Cc2nc(-c3ccc(F)cc3)cs2)CC1CCO (configuration not stated)	-10.1	3.8	-17.6	2.6	·	-10.4	·	·	·	·	·
CC1c2[nH]c3ccccc3c2CCN1C(=O)Nc1ccccc1 (configuration not stated)	9.4	-1.5	1.1	-8.4	-1.0	47.1*	5.1	5.0	5.7	0.0	5.6
CCCC(=O)c1ccc(N2CCN(C(=O)c3ccccc3Br)CC2)c(F)c1	8.1	-1.1	2.5	-19.1	4.6	34.4*	-27.3	0.0	-10.7	-2.1	-1.2
COc1ccc(-c2nc(CN3CCCC(C(=O)NC4CCCC4)C3)c(C)o2)cc1 (configuration not stated)	-12.1	2.5	1.6	-0.2	2.5	58.8*	-4.6	-1.1	-3.1	7.5	-1.4
Cc1cccc(N(C(=O)Nc2ccc(Cl)cc2)C2=NCC(C)S2)n1 (configuration not stated)	-7.4	0.7	-7.9	-2.8	·	36.9*	2.0	0.5	3.1	11.6*	8.0
O=C1c2cccc3c([N+](=O)[O-])ccc(c23)C(=O)N1CCc1ccccn1	-30.9	-1.6	-7.9	·	·	8.7	·	·	·	·	·
CCOC(=O)c1cc2c(=O)n3ccccc3nc2n(CCOC)c1=NC(=O)C(C)(C)C	4.6	5.6	-7.0	-0.6	2.3	-13.3	·	·	·	·	·
Cc1cc(C(F)F)nn1CC(=O)NCc1ccco1	4.1	2.7	-23.8	6.1	-2.5	15.6	·	·	·	·	·
COc1ccc(-n2nc3ccc(NS(C)(=O)=O)cc3n2)cc1Cl	19.6	0.5	-6.1	3.3	-0.5	42.1*	43.5	8.2	45.5*	15.9*	17.1
CC1N=C(N)C(c2nc3ccccc3n2C)=C1O (configuration not stated)	-20.2	2.1	-12.5	-0.3	·	4.2	·	·	·	·	·
COc1cccc(CNC(=O)CCC2CCCN(C(=O)c3cscn3)C2)c1 (configuration not stated)	10.4	0.2	-16.3	3.8	·	6.7	·	·	·	·	·
N#Cc1cc2c(=O)n3ccccc3nc2n(CCCN2CCOCC2)c1=O	6.5	6.6	-8.1	6.1	2.4	6.5	·	·	·	·	·
O=C(NCc1cccnc1)/C(=C/c1ccc(-c2ccc(Cl)cc2)o1)S(=O)(=O)c1ccccc1	-29.4	-1.5	48.8*	24.7*	13.4	-35.2	·	·	·	·	·	NPY-Y1 ant conf=9.4;NPY2 antag ctr=21.9*;S1P4 antag conf=101.0*;S1P1 antag=43.0*
COc1cc(/C=C2\SC(=S)N(N3CCOCC3)C2=O)ccc1O	-3.9	-1.2	-5.1	·	·	47.7*	18.2	10.5	13.5	10.0*	10.5
